Results as given in ChEMBL document CHEMBL4480400, “Development of an N-Acyl Amino Acid That Selectively Inhibits the Glycine Transporter 2 To Produce Analgesia in a Rat Model of Chronic Pain” (J Med Chem, 2019).

Columns and labels:
[1] = target: T1, Sodium- and chloride-dependent glycine transporter 1 (Homo sapiens, UniProt P48067); test: Inhibition of recombinant human GlyT1b expressed in Xenopus laevis oocytes assessed as reduction in channel current by two-electrode voltage clamp electrophysiology; format: cell-based
T1 sequence (P48067 whole entry): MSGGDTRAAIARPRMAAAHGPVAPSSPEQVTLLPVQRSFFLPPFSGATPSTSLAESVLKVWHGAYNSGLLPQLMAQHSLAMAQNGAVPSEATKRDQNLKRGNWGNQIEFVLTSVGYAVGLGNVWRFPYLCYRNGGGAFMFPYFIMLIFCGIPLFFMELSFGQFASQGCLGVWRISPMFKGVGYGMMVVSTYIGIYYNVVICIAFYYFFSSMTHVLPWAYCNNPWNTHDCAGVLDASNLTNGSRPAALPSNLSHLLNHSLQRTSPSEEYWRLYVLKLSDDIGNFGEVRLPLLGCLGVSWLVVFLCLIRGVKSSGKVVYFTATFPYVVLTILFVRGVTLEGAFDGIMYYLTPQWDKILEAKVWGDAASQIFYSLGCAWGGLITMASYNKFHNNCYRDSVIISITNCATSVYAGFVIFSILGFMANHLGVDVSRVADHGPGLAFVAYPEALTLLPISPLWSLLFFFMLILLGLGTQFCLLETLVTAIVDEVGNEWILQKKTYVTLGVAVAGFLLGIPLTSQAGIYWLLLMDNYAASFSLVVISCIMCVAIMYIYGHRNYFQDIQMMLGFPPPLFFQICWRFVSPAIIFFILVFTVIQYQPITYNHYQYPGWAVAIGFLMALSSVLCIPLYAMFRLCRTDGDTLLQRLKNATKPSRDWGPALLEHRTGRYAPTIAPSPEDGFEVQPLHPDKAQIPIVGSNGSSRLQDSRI

[2] = target: T2, Sodium- and chloride-dependent glycine transporter 2 (Homo sapiens) (UniProt Q9Y345); test: Inhibition of recombinant human GlyT2a expressed in Xenopus laevis oocytes assessed as reduction in channel current by two-electrode voltage clamp electrophysiology relative to control; format: cell-based
T2 sequence (whole entry): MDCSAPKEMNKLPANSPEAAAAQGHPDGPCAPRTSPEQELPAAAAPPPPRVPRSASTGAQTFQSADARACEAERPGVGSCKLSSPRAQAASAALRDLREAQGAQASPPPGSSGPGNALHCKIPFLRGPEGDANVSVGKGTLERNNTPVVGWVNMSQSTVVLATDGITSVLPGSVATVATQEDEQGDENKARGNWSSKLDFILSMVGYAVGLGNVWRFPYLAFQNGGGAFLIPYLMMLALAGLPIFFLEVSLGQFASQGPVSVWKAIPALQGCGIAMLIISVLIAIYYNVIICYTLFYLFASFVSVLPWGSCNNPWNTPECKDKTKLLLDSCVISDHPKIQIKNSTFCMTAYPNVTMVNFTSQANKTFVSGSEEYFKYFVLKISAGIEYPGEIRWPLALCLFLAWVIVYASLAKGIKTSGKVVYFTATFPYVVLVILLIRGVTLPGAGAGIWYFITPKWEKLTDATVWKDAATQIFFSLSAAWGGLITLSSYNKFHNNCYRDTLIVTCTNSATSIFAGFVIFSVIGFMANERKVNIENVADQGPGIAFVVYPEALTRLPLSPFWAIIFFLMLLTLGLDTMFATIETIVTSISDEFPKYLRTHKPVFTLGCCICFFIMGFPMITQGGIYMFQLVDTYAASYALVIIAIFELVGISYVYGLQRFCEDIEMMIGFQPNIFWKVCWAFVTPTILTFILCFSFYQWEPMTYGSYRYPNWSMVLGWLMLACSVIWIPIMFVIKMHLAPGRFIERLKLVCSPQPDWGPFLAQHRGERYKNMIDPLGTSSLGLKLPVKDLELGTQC

[3] = target: T3, Sodium- and chloride-dependent glycine transporter 2 (Homo sapiens, UniProt Q9Y345); test: Inhibition of recombinant human GlyT2a expressed in Xenopus laevis oocytes assessed as reduction in channel current by two-electrode voltage clamp electrophysiology; format: cell-based
T3 sequence (Q9Y345 whole entry): T2 sequence (whole entry)

[4] = target: T3, Sodium- and chloride-dependent glycine transporter 2; test: Reversible non-competitive inhibition of human GlyT2a expressed in Xenopus laevis oocytes by two-electrode voltage clamp electrophysiology; format: cell-based
In short: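 Xenopus laevis stage V-VI oocytes injected with 4.6 ng GlyT2 cRNA, kept 2-5 days at 16-18 °C in ND96 (pH 7.55). Two-electrode voltage clamp at -60 mV. Glycine concentration responses recorded without inhibitor, then after 2 min pre-application of inhibitor (10 nM, 30 nM or 1 μM) in ND96. Currents normalised per cell to Imax at 300 μM glycine without inhibitor; EC50 and Imax compared by ANOVA.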

[5] = Degradation half life in rat plasma at 1000 ng/ml by LC-MS/MS analysis; format: ADME, cell-free
In short: (§1)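 Pooled human plasma (3 donors) or pooled male Sprague-Dawley rat plasma, thawed at 37°C. Spiked to a nominal 1000 ng/mL final (0.2% DMSO, 0.4% acetonitrile final) and incubated at 37°C. Aliquots were snap-frozen at time points over 4 h (n=3 per time point). Quantified by LC-MS against a same-species blank-plasma calibration with a leucine enkephalin internal standard.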

[6] = Drug degradation in human plasma at 1000 ng/ml measured over 240 mins by LC-MS/MS analysis; format: ADME, cell-free; settings: read-out: Drug degradation; in short: as §1
[7] = Degradation half life in human plasma at 1000 ng/ml by LC-MS/MS analysis; format: ADME, cell-free; in short: as §1

| SMILES | IC50 [1] [µM] | Imax [2] [%] | IC50 [3] [µM] | IC50 [4] [µM] | t1/2 [5] [h] | metabolised at 4 h, 1000 ng/ml [6] [%] | t1/2 [7] [h] |
| --- | --- | --- | --- | --- | --- | --- | --- |
| CCCCCCCC/C=C\CCCCCCCC(=O)N[C@@H](CC(C)C)C(=O)O | > 10 | 72.2 | 0.143 | – | – | – | – |
| CCCCCCCC/C=C\CCCCCCCC(=O)N[C@H](CC(=O)O)C(=O)O | > 10 | 92.5 | 1.81 | – | – | – | – |
| CCCCCCCCCCCCCCCC(=O)O[C@H](CC(=O)[O-])C[N+](C)(C)C | – | – | – | 0.6 | – | – | – |
| CCCCCCCC/C=C\CCCCCCCC(=O)N[C@H](CCCNC(=N)N)C(=O)O | > 3 | 70.9 | 0.0692 | – | – | – | – |
| CCCCCCCC/C=C\CCCCCCCC(=O)N[C@H](CCc1ccccc1)C(=O)O | > 10 | 10.2 | > 10 | – | – | – | – |
| CCCCCCCC/C=C\CCCCCCCC(=O)N[C@@H](C(=O)O)C(C)C | > 30 | 56.7 | 1 | – | – | – | – |
| CCCCCCCC/C=C\CCCCCCCC(=O)N[C@@H](Cc1cnc[nH]1)C(=O)O | > 3 | 78.4 | 0.13 | – | – | – | – |
| CCCCCCCC/C=C\CCCCCCCC(=O)N[C@@H](CCCNC(=N)N)C(=O)O | > 3 | 87.2 | 0.0479 | – | – | – | – |
| CCCCCCCC/C=C\CCCCCCCC(=O)N[C@@H](CCCCN)C(=O)OC | > 3 | 78.8 | 0.0913 | – | – | – | – |
| CCCCC/C=C\C/C=C\C/C=C\C/C=C\CCCC(=O)NCC(=O)O [ARACHIDONOYL GLYCINE] | – | – | – | 9 | – | – | – |
| CCCCCCCC/C=C\CCCCCCCC(=O)NCC(=O)O [OLEOYL GLYCINE] | > 30 | 66.8 | 0.5 | 0.5 | 0.45 | < 15 | > 17.03 |
| CCCCCCCC/C=C\CCCCCCCC(=O)NCCCCCN | > 3 | 86.7 | 0.56 | – | – | – | – |
| CCCCCCCC/C=C\CCCCCCCC(=O)N[C@H](CCSC)C(=O)O | > 3 | 68.6 | 0.259 | – | – | – | – |
| CCCCCCCC/C=C\CCCCCCCC(=O)N[C@@H](CC(N)=O)C(=O)O | > 10 | 92.7 | 0.613 | – | – | – | – |
| CCCCCCCC/C=C\CCCCCCCC(=O)N[C@@H](CC(=O)O)C(=O)O | > 10 | 76.7 | 0.865 | – | – | – | – |
| CCCCCCCC/C=C\CCCCCCCC(=O)N[C@@H](CCc1ccccc1)C(=O)O | > 10 | 75.1 | 0.151 | – | – | – | – |
| CCCCCCCC/C=C\CCCCCCCC(=O)N[C@H](C)C(=O)O | > 30 | 81.7 | 2.33 | – | – | – | – |
| CCCCCCCC/C=C\CCCCCCCC(=O)N[C@@H](CCC(=O)O)C(=O)O | > 10 | 100 | 4.35 | – | – | – | – |
| CCCCCCCC/C=C\CCCCCCCC(=O)N[C@@H](C)C(=O)O | > 30 | 89.8 | 1.23 | – | – | – | – |

| SMILES | IC50 [1] [µM] | Imax [2] [%] | IC50 [3] [µM] | IC50 [4] [µM] | t1/2 [5] [h] | metabolised at 4 h, 1000 ng/ml [6] [%] | t1/2 [7] [h] |
| --- | --- | --- | --- | --- | --- | --- | --- |
| CCCCCCCC/C=C\CCCCCCCC(=O)N[C@H](CC(C)C)C(=O)O | > 30 | 35.6 | > 30 | – | – | – | – |
| CCCCCCCC/C=C\CCCCCCCC(=O)N[C@@H](CCSC)C(=O)O | > 3 | 91.2 | 0.0292 | – | – | – | – |
| CCCCCCCC/C=C\CCCCCCCC(=O)N[C@H](C(=O)O)C(C)C | > 30 | 90.1 | 1.17 | – | – | – | – |
| CCCCCCCC/C=C\CCCCCCCC(=O)N[C@@H](CCN)C(=O)O | > 3 | 82.7 | 0.152 | – | – | – | – |
| CCCCC/C=C\C/C=C\C/C=C\C/C=C\CCCC(=O)N[C@@H](C)C(=O)O | – | – | – | 9 | – | – | – |
| CCCCCCCC/C=C\CCCCCCCC(=O)N[C@@H](Cc1ccccc1)C(=O)O | > 10 | 54.7 | 0.214 | – | – | – | – |
| CCCCC/C=C\C/C=C\C/C=C\C/C=C\CCCC(=O)NCCCC(=O)O [ARACHIDONOYL GABA] | – | – | – | 12 | – | – | – |
| CCCCCCCC/C=C\CCCCCCCC(=O)N[C@H](Cc1c[nH]c2ccccc12)C(=O)O | > 10 | 14.2 | > 10 | – | – | – | – |
| CCCCCCCC/C=C\CCCCCCCC(=O)N[C@@H](CCCN)C(=O)O | > 3 | 86 | 0.0316 | – | – | – | – |
| CCCCCCCC/C=C\CCCCCCCC(=O)N[C@@H](Cc1c[nH]c2ccccc12)C(=O)O | > 10 | 86.2 | 0.0546 | – | – | – | – |
| CCCCCCCC/C=C\CCCCCCCC(=O)N[C@@H](CCCC)C(=O)O | > 10 | 64.5 | 0.259 | – | – | – | – |
| CCCCCCCC/C=C\CCCCCCCC(=O)N[C@H](CCC(=O)O)C(=O)O | > 10 | 91.6 | 3.75 | – | – | – | – |
| CCCCCCCC/C=C\CCCCCCCC(=O)N[C@@H](CN)C(=O)O | > 3 | 58.2 | 0.182 | – | – | – | – |
| CCCCCCCC/C=C\CCCCCCCC(=O)N[C@@H](CO)C(=O)O | > 3 | 73.1 | 0.496 | – | – | – | – |
| CCCCCCCC/C=C\CCCCCCCC(=O)O[C@H](CC(=O)[O-])C[N+](C)(C)C | – | – | – | 0.34 | – | – | – |
| CCCCCCCC/C=C\CCCCCCCC(=O)N[C@H](CO)C(=O)O | > 3 | 73.6 | 0.0648 | – | – | – | – |
| CCCCCCCC/C=C\CCCCCCCC(=O)N[C@H](Cc1ccccc1)C(=O)O | > 10 | 42.3 | > 10 | – | – | – | – |
| CCCCCCCC/C=C\CCCCCCCC(=O)N[C@H](Cc1cnc[nH]1)C(=O)O | > 3 | 82.1 | 0.313 | – | – | – | – |
